We go through 3 molecules from PMC6018302 (Chemical Science, 2016).

Data set [1] relates to pUC19 plasmid DNA. Kind of data set: Thermal. It is filed as binding. Particulars: pUC19, phosphate buffer, 37 °C, 24 h, up to 5 : 1 BP : MC ratio.
The conditions of data set [2]: reference value, CD3OD; cited from earlier work.
The subject of data set [3] is A431 and A549 cancer cells. The data set is classed as cell-based, human. Particulars: 520 nm, 75 J cm^–2, compared to the dark control; maximum. In outline:
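Photo index is the ratio of dark EC50 to green-light EC50 (520 nm, 60 min, 75 J cm–2). Light was applied after 6 h or 24 h dark pre-incubation with test compound (37 °C, 7% CO2). EC50 is the concentration giving 50% viability loss versus untreated wells.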

The nature of data set [4]: Singlet oxygen quantum yield by 1274 nm emission in CD3OD. The data set is classed as physicochemical. Conditions: 450 nm excitation, under air, 298 K.
A short description of data set [5]: Photosubstitution quantum yield under blue light. The data set is classed as physicochemical. Conditions: blue light irradiation 450 nm, in water.
Data set [6] has as its system A549 cells. Kind of data set: Annexin V-FITC/propidium iodide flow cytometry. It is filed as cell-based, human. Particulars: A549, green light irradiation. The method in brief:
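A549 cells were treated with test compound (1.5 μM or 10 μM, by complex) for 6 h in the dark. They then received 1 h green light (520 nm, 75 J cm–2) followed by 24 h dark incubation, or were kept dark throughout (31 h). Annexin V-FITC (525 nm) and propidium iodide (670 nm) were read by flow cytometry. Quadrants: lower left live, lower right apoptotic, upper left necrotic, upper right secondary necrotic.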

Data set [7] has as its system A549 cells. Kind of data set: Cell fractionation and ruthenium uptake by ICP-MS. It is filed as cell-based, human. In outline: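 A549 cells were exposed to test compound for 6 h in the dark, then harvested. Cytosol, membrane, nuclei and cytoskeleton fractions were separated. Ruthenium in each fraction was quantified by ICP-MS.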
Data set [8] concerns pUC19 plasmid DNA. Nature of the data set: Photoinduced binding to plasmid DNA, agarose gel. Particulars: pUC19, 50 : 1 BP : MC, λirr = 520 nm, 5–60 min. The method in brief: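 pUC19 plasmid was mixed with test compound (50:1 BP:MC) and irradiated at 520 nm for 5, 15, 30, 45 or 60 min. Controls were dark and irradiated DNA alone and a dark 50:1 sample. Cisplatin was included as a reference. Agarose gel with lambda DNA marker; linear dimer, open circular and supercoiled forms were scored.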

Data set [9] in a line: Dark stability in aqueous and DMSO solutions. The data set is classed as physicochemical. The method in brief:
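Test compound solutions in D2O or DMSO were kept in the dark, with DMSO also held at –20 °C, and monitored over time. Chloride effect in aqueous solution was probed by adding NaCl up to 0.15 M.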

For data set [10], the system named is A549 cells. Nature of the data set: Confocal microscopy of mitochondrial potential. The data set is classed as cell-based, human. Conditions: A549, TMRE and DRAQ5 staining, green light 75 J cm^–2.
Data set [11] is described as follows: Water solubility. The data set is classed as physicochemical.

On to `N.N.[Cl][Pt][Cl]` [Cisplatin, cis-diamineplatinum(II) dichloride, reference compound], for which the “dark thermal DNA binding” value in [1] is given as “typical DNA binding results”.

Consider `[Cl][Ru][Cl].c1ccc(-c2ccccn2)nc1.c1ccc(-c2ccccn2)nc1.c1ccc(-c2ccccn2)nc1` [[Ru(bpy)3]Cl2], for which, in data set [2], the “quantum yield of 1O2 generation (Φref)” value is 73%.

As for [Ru(biqbpy)(dmso)Cl]Cl [[1]Cl], the “photo-indices (increase in cytotoxicity after green light vs dark)” value in [3] is “up to 22”. The “quantum yield of 1O2 generation (Φ1O2)” value in [4] is listed as 1.3%. Besides, the “photosubstitution quantum yield (ΦPS)” value in data set [5] is 0.3%. Moreover, the “type of cell death (photocytotoxicity)” value in data set [6] is recorded as “apoptosis without any sign of necrosis”. Besides, in [7] (A549, 6 h in the dark at EC50 concentration, cell fractionation), the “preference for the membrane fraction (intracellular distribution)” value is recorded as “strong”. Moreover, the “total uptake (ruthenium)” value in data set [7] (A549, 6 h in the dark at concentration corresponding to the EC50 value, ICP-MS) is 16 ng/10^6 cells. For the same molecule, in [1], the “dark thermal DNA binding” value was “negligible binding”. Moreover, the “photoinduced DNA binding” value in data set [8] is recorded as “significant retardation of the SC form”. In addition, the “dark stability of DMSO solution” value in [9] (DMSO, –20 °C) is “stable in the dark at –20 °C for at least six months”. In addition, the “stability of Ru–S bond with dmso ligand” value in data set [9] (aqueous or DMSO solutions, 298 K) was “remained stable”. In addition, the “hydrolysis of chloride ligand” value in data set [9] (upon dissolution in deionized water or D2O) is recorded as “immediately hydrolysed”. Further, the “effect of light irradiation on mitochondria and nuclear DNA” value in [10] was “diminished the mitochondrial membrane potential and induced chromosomal condensation”. Moreover, the solubility in water result in [11] is “water-soluble”.
